Consider 18 molecules from ChEMBL document CHEMBL1149637, “Design, synthesis, and evaluation of potential inhibitors of brassinin glucosyltransferase, a phytoalexin detoxifying enzyme from Sclerotinia sclerotiorum” (Bioorg Med Chem, 2007).

One may read the inhibition as how much of the control response was suppressed. Broadly, the half-life is the time in which the quantity being followed falls by half.

Each structure is given as a SMILES string. Active and inactive are the calls of the source. No cut-off for these calls is given here.

Data set [1] deals with Sclerotinia sclerotiorum. Nature of the data set: Antifungal activity against Sclerotina sclerotiorum assessed as growth inhibition at 0.05 mM after 48 hrs. In kind it is functional. Summed up: (§1)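 S. sclerotiorum clone #33 radial growth assay: mycelial plugs (4 mm, from 3-day-old PDA plates) placed upside down in wells of minimal medium containing compound diluted from 50 mM DMSO stock. Medium-only controls contained 1% DMSO. […] Run in triplicate, at least three times.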

Data set [2] in a line: Metabolic stability assessed as half life in Sclerotina sclerotiorum at 0.10 mM. The conditions noted are these: sclerotinia sclerotiorum, Sclerotinia sclerotiorum (whole organism). Type of data set: ADME, organism-based. Summed up: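 Four-day-old mycelial cultures in minimal medium (22 °C, 120 rpm, constant light) received inhibitor (0.050 or 0.10 mM final, in CH₃CN at 0.5% v/v). After 10 min, brassinin (0.05 mM final) was added. Samples were withdrawn over time, EtOAc-extracted and analysed by HPLC-DAD for remaining brassinin. Half-life of brassinin was compared with brassinin-only cultures. An uninoculated medium control was included.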

Data set [3] concerns Sclerotinia sclerotiorum. Briefly: Inhibition of Sclerotina sclerotiorums brassinin glucosyl transferase assessed as specific activity at 0.60 mM. Summed up:
(§2)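 Crude cell-free homogenate from clone #33 grown 7 days in PDB, induced with camalexin (0.05 mM final, 24 h). Mycelia were ground in ice-cold 50 mM Tris-HCl pH 8.0 buffer and centrifuged at 58,545g for 40 min. Inhibitor (from DMSO) was preincubated 30 min at room temperature with extract and UDPG (0.3 mM final). Brassinin (0.3 mM) was added, then 60 min incubation, EtOAc extraction and HPLC quantification of glucosylbrassinin. Protein measured by Bradford. Relative activity = specific activity vs brassinin-only control. Triplicate.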

Data set [4] has as its system Sclerotinia sclerotiorum. Nature of the data set: Inhibition of Sclerotina sclerotiorums brassinin glucosyl transferase assessed as percent relative activity in relative to brassinin at 0.30 mM. More on the design: scale not given: the % may be the effect or the level left. Put shortly: as §2
The subject of data set [5] is Sclerotinia sclerotiorum. Briefly: Antifungal activity against Sclerotina sclerotiorum assessed as growth inhibition at 0.01 mM after 48 hrs. Type of data set: functional.
Data set [6] deals with Sclerotinia sclerotiorum. Briefly: Antifungal activity against Sclerotina sclerotiorum assessed as growth inhibition at 0.10 mM after 48 hrs. In kind it is functional. Put shortly: as §1
Data set [7] concerns Sclerotinia sclerotiorum. Nature of the data set: Inhibition of Sclerotina sclerotiorums brassinin glucosyl transferase assessed as specific activity at 0.30 mM. Put shortly: as §2
Data set [8] has as its system Sclerotinia sclerotiorum. Nature of the data set: Inhibition of Sclerotina sclerotiorums brassinin glucosyl transferase assessed as percent relative activity in relative to brassinin at 0.60 mM. More on the design: scale not given: the % may be the effect or the level left. Summed up:
as §2

The subject of data set [9] is Sclerotinia sclerotiorum. Nature of the data set: Antifungal activity against Sclerotina sclerotiorum assessed as growth inhibition at 0.30 mM after 48 hrs. Type of data set: functional. Summed up: as §1
A short description of data set [10]: Metabolic stability assessed as half life in Sclerotina sclerotiorum at 0.03 mM. In kind it is ADME, organism-based. Conditions: sclerotinia sclerotiorum, Sclerotinia sclerotiorum (whole organism).
The test system of data set [11] is Sclerotinia sclerotiorum. Nature of the data set: Antifungal activity against Sclerotina sclerotiorum assessed as growth inhibition at 0.50 mM after 48 hrs. In kind it is functional. Put shortly:
as §1

A short description of data set [12]: Metabolic stability assessed as half life in Sclerotina sclerotiorum. Type of data set: ADME, organism-based. The conditions noted are these: sclerotinia sclerotiorum, Sclerotinia sclerotiorum (whole organism). Summed up:
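S. sclerotiorum clone #33 mycelial plugs were grown 4 days in minimal medium at 22 ± 1 °C, shaken at 120 rpm under constant light. Compound (0.050 or 0.10 mM final, in CH₃CN 0.5% v/v) was added, then brassinin (0.05 mM final) 10 min later. Samples taken over time were extracted with EtOAc, brassinin was measured by HPLC-DAD, and brassinin half-life was compared with brassinin-only cultures.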

The nature of data set [13]: Metabolic stability assessed as half life in Sclerotina sclerotiorum at less than 0.01 mM. In kind it is ADME, organism-based. Conditions: sclerotinia sclerotiorum, Sclerotinia sclerotiorum (whole organism).

For the molecule `Fc1ccc2c(-c3ccccc3)c[nH]c2c1` [6-FLUORO-3-PHENYLINDOLE], in data set [1], the inhibition at 50 µM was determined as 87%. In [2], the half-life at 100 µM is 10 h. For the same molecule, the Activity (10^-10.mol/mg/min) in data set [3] is 0.2; in data set [7], 0.34. Further, the values for the Activity in [4] and in data set [8] were 23% and 13%, respectively. The inhibition at 10 µM in data set [5] turned out to be 65%. Moreover, in [6], the inhibition at 100 µM stood at 93%.

For `c1ccc(-c2c[nH]c3ccccc23)cc1` [3-PHENYLINDOLE], the inhibition at 50 µM in data set [1] stood at 93%. In data set [2], the half-life at 100 µM is 10 h. Further, the Activity (10^-10.mol/mg/min) in data set [3] is 0.19; in data set [7], 0.35. The Activity came to 23% in [4] and 13% in data set [8]. The inhibition at 10 µM in data set [5] was 78%. Moreover, the inhibition at 100 µM in data set [6] was 100%.

As for `CSC(=S)NCc1cc2ccccc2o1`, the inhibition at 300 µM in data set [9] is 100%. Besides, in data set [10], the half-life at 30 µM is 6 h. The values for the Activity (10^-10.mol/mg/min) in data set [3] and in [7] were 0.43 and 0.64, respectively. Also, the Activity amounted to 43% in data set [4] and 29% in data set [8]. The inhibition at 100 µM in data set [6] is 32%.

As to `Fc1ccc2c(-c3nccs3)c[nH]c2c1`, the Activity (10^-10.mol/mg/min) was found to be 1 in [3] and 0.97 in data set [7]. The Activity in [4] came out at 66%; in [8] it was 63%.

Take `COC(=O)c1cnn2ccc(OC)cc12`: in [11], the inhibition at 500 µM came to 20%. Moreover, the outcome in data set [9] was inactive. Also, the Activity (10^-10.mol/mg/min) in [3] was determined as 1.49; in data set [7] it was 1.51. Moreover, the Activity in data set [4] and in data set [8] was 100% throughout.

Consider `CSC(=S)NCc1c[nH]c2ncccc12`, for which, in data set [11], the inhibition at 500 µM stood at 65%. Also, in [9], the inhibition at 300 µM was found to be 28%. Further, the Activity (10^-10.mol/mg/min) worked out at 0.75 in data set [3] and 1.02 in data set [7]. For the same molecule, the Activity was determined as 68% in data set [4] and 50% in [8]. For the same molecule, the result in data set [6] was inactive.

On to `CC(=O)Nc1cnc2ccccc2c1`, for which, in data set [11], the outcome was inactive. The Activity (10^-10.mol/mg/min) in data set [3] was determined as 1.53; in data set [7] it was 1.58. Besides, the Activity in data set [4] and in [8] was 100% throughout.

Regarding `COc1ccn2ncc(CNC(=S)SC)c2c1`, the Activity (10^-10.mol/mg/min) in data set [3] worked out at 1.48; in data set [7], 1.47. The Activity in [4] is 98%; in [8] it was 99%.

On to `c1ccc(-c2coc3ccccc23)cc1`, for which the inhibition at 500 µM in data set [11] was 80%. Moreover, in data set [9], the inhibition at 300 µM is 64%. Moreover, the Activity (10^-10.mol/mg/min) in data set [3] is 0.63; in [7], 0.79. For the same molecule, the results for the Activity in [4] and in data set [8] were 53% and 42%, respectively. The inhibition at 100 µM in [6] worked out at 32%.

In the case of `c1ccc2[nH]c(-c3cscn3)nc2c1` [THIABENDAZOLE], in data set [11], the inhibition at 500 µM stood at 93%. For the same molecule, the inhibition at 100 µM in data set [6] was 86%.

Regarding `Fc1cccc2[nH]cc(-c3ccccc3)c12`, in data set [1], the inhibition at 50 µM came out at 100%. In addition, the Activity (10^-10.mol/mg/min) in [3] was found to be 0.43; in [7], 0.55. In addition, the Activity worked out at 37% in data set [4] and 29% in [8]. Also, the inhibition at 10 µM in data set [5] amounted to 47%.

As to `c1ccc2c(-c3nccs3)c[nH]c2c1` [CAMALEXIN], the inhibition at 50 µM in [1] turned out to be 81%. The Activity (10^-10.mol/mg/min) in [3] was found to be 0.84; in [7], 0.95. Moreover, the Activity in data set [4] was 63%; in data set [8], 56%. In addition, the inhibition at 100 µM in [6] came out at 100%.

As to `Fc1ccc2[nH]cc(-c3nccs3)c2c1` [5-FLUOROCAMALEXIN], in data set [1], the inhibition at 50 µM is 61%. Also, in data set [9], the inhibition at 300 µM turned out to be 85%. Also, the Activity (10^-10.mol/mg/min) in [3] amounted to 0.72; in data set [7], 0.81. In addition, the Activity in [4] is 54%; in data set [8] it was 48%. In addition, the inhibition at 100 µM in [6] was 70%.

As for `CSC(=S)NCc1c[nH]c2ccccc12` [BRASSININ], the inhibition at 300 µM in data set [9] amounted to 100%. Further, in [12], the half-life is 9 h. The inhibition at 100 µM in data set [6] was determined as 37%.

Regarding `CSC(=S)NCc1cc2ccccc2[nH]1` [ISOBRASSININ], the half-life in data set [13] is 2 h. In data set [9], the inhibition at 300 µM was 100%. The Activity (10^-10.mol/mg/min) is 0.41 in [3] and 0.63 in data set [7]. The Activity in data set [4] came out at 42%; in [8] it was 27%. The inhibition at 100 µM in data set [6] was 48%.

As for `CSC(=S)NCc1csc2ccccc12`, in data set [11], the inhibition at 500 µM came to 89%. For the same molecule, in data set [9], the inhibition at 300 µM stood at 63%. The Activity (10^-10.mol/mg/min) in data set [3] was determined as 1.12; in [7], 1.22. Moreover, the figures for the Activity in [4] and in data set [8] were 81% and 75%, respectively. Further, the inhibition at 100 µM in data set [6] stood at 10%.

Consider `c1ccc(-c2cc3ccccc3[nH]2)cc1`, for which the Activity (10^-10.mol/mg/min) in data set [3] and in data set [7] was 0.59 throughout. In addition, the Activity in data set [4] and in [8] was 39% throughout.

`CSC(=S)NCc1coc2ccccc12`: the inhibition at 500 µM in [11] is 45%. For the same molecule, in [9], the inhibition at 300 µM came to 23%. Further, in data set [2], the half-life at 100 µM worked out at 9 h. The Activity (10^-10.mol/mg/min) in data set [3] was 0.55; in [7], 0.75. The Activity in [4] stood at 50%; in [8], 37%. Moreover, the result in data set [6] was inactive.
